Columns and labels:
purified human IDO [1] = target: T1, purified human IDO (Homo sapiens, UniProt P14902); assay: IDO assay; type: biochemical; details: for inhibition at 100 µM: read-out: IDO inhibition at 100 μM (%)
Method in brief: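 Test compound, serially diluted in DMSO, mixed with 1 μg purified human IDO in 50 mM potassium phosphate, pH 6.5. Ascorbic acid, methylene blue, catalase and 200 μM L-tryptophan added; 1 h at 37°C. Stopped with 30% TCA, 15 min at 65°C, then centrifuged. Supernatant mixed 1:1 with Ehrlich's reagent at RT; kynurenine read at 480 nm. Screened at 100 μM; IC50 from lower concentrations; menadione as positive control; at least triplicate.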

purified human IDO [2] = target: T1, purified human IDO; assay: Determination of inhibition pattern of IDO inhibitors; type: biochemical
Method in brief: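 Same kynurenine assay with purified human IDO (37°C, 1 h, Ehrlich's reagent, A480), run at five L-tryptophan concentrations crossed with four inhibitor concentrations, including zero. Mode of inhibition was taken from Lineweaver-Burk plots. Ki was calculated from the y-intercept, (1 + [I]/Ki)/Vmax. Independent measurements, at least triplicate.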

T1 sequence (P14902 whole entry): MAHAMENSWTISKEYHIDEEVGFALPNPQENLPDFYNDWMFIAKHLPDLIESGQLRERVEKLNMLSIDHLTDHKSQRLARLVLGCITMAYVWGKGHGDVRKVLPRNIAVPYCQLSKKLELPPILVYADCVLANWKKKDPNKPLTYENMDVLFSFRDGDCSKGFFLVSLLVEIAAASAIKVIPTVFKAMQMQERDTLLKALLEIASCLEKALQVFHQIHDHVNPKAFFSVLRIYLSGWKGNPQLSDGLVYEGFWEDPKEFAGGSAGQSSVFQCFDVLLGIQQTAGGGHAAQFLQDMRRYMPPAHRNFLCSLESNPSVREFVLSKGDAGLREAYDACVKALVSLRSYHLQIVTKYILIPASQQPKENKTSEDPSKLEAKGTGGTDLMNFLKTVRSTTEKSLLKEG

Row | IC50 (purified human IDO [1]) [µM] | inhibition at 100 µM (purified human IDO [1]) [%] | Ki (purified human IDO [2]) [µM] | SMILES
1 | 46.5 ± 1.51 | 67.4 ± 2.53 | 85.3 | O=C1c2cccc(O)c2C(=O)c2c(O)cc(CO)cc21 [Compound 1, aloe emodin]
2 |  | 5.86 ± 3.08 |  | Cc1cc(=O)c2c(CO)cc(O)cc2o1 [Compound 10, 7-hydroxy-5-(hydroxymethyl)-2-methylchromone]
3 |  | 10.2 ± 1.75 |  | Cc1cc(O)cc(O)c1 [Compound 11, 5-methylresorcinol]
4 | 3.71 ± 1.26 |  |  | CC1=CC(=O)c2ccccc2C1=O [Menadione, reference compound]

— publication PMC5307915 (Pharmacognosy Magazine, 2017)
